Experimental data published in ChEMBL document CHEMBL3046803, “Synthesis and insecticidal activities of novel anthranilic diamides containing acylthiourea and acylurea” (2012).
The source made the active and inactive calls. The calls are words filed in the database; no cut-off is given here.

Legend:
Culex pipiens pallens = experiment: Insecticidal activity against Culex pipiens pallens (mosquito) fourth-instar larvae assessed as larvicidal activity at 2 mg/L measured 3 days post dose; assay type: functional
Outline: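 Mosquito larvicidal test: compounds were dissolved in acetone and diluted with distilled water to the test concentrations.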

Mythimna separata [1] = experiment: Insecticidal activity against Mythimna separata (Oriental armyworm) fourth-instar larvae infected Zea mays leaves assessed as larvicidal activity at 5 mg/L measured 2 days post dose; assay type: functional
Outline: (§1)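 Foliar application test: individual corn (Tangyu 10) leaves were placed on moistened filter paper in Petri dishes.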

Mythimna separata [2] = experiment: Insecticidal activity against Mythimna separata (Oriental armyworm) fourth-instar larvae infected Zea mays leaves assessed as larvicidal activity at 10 mg/L measured 2 days post dose; assay type: functional; outline: as §1
Mythimna separata [3] = experiment: Insecticidal activity against Mythimna separata (Oriental armyworm) fourth-instar larvae infected Zea mays leaves assessed as larvicidal activity at 20 mg/L measured 2 days post dose; assay type: functional; outline: as §1
Mythimna separata [4] = experiment: Insecticidal activity against Mythimna separata (Oriental armyworm) fourth-instar larvae infected Zea mays leaves assessed as larvicidal activity at 50 mg/L measured 2 days post dose; assay type: functional; outline: as §1
Mythimna separata [5] = experiment: Insecticidal activity against Mythimna separata (Oriental armyworm) fourth-instar larvae infected Zea mays leaves assessed as larvicidal activity at 100 mg/L measured 2 days post dose; assay type: functional; outline: as §1
Mythimna separata [6] = experiment: Insecticidal activity against Mythimna separata (Oriental armyworm) fourth-instar larvae infected Zea mays leaves assessed as larvicidal activity at 200 mg/L measured 2 days post dose; assay type: functional; outline: as §1
[7] = molecular target: Voltage-dependent L-type calcium channel, putative (Pediculus humanus subsp. corporis) (UniProt E0VY79); experiment: Inhibition of voltage-dependent L-type calcium channel in Spodoptera exigua neurons assessed as peak calcium current at 0.1 mM measured 1 min post dose by electrophysiology method (reference value: 104.47 +/- 2.33%); set-up: scale not given: the % may be the effect or the level left
[8] = molecular target: Voltage-dependent L-type calcium channel, putative (Pediculus humanus subsp. corporis) (UniProt E0VY79); experiment: Inhibition of voltage-dependent L-type calcium channel in Spodoptera exigua neurons assessed as peak calcium current at 0.1 mM measured 2 min post dose by electrophysiology method (reference value: 102.75 +/- 2.45%); set-up: scale not given: the % may be the effect or the level left
[9] = molecular target: Voltage-dependent L-type calcium channel, putative (Pediculus humanus subsp. corporis) (UniProt E0VY79); experiment: Inhibition of voltage-dependent L-type calcium channel in Spodoptera exigua neurons assessed as peak calcium current at 0.1 mM measured 3 min post dose by electrophysiology method (reference value: 101.76 +/- 2.7%); set-up: scale not given: the % may be the effect or the level left
[10] = molecular target: Voltage-dependent L-type calcium channel, putative (Pediculus humanus subsp. corporis) (UniProt E0VY79); experiment: Inhibition of voltage-dependent L-type calcium channel in Spodoptera exigua neurons assessed as peak calcium current at 0.001 mM measured 3 min post dose by electrophysiology method (reference value: 101.76 +/- 2.7%); set-up: scale not given: the % may be the effect or the level left
[11] = molecular target: Ryanodien receptor (Spodoptera exigua) (UniProt H9CNL0); experiment: Inhibition of Ryanodine receptor in Spodoptera exigua neurons assessed as reduction in intracellular calcium level at 1000 mg/L pre-treated with 10 mg/ml heparin and 1 uM thapsigargin by calcium-imaging technique; assay type: cell-based
Outline: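 Primary cultured S. exigua neurons were rinsed in saline, then loaded in the dark at 28 °C with 5 μM fluo-5N for 5 h in Ca-free saline (150 mM NaCl, 4 mM KCl, 2 mM MgCl₂, 2 mM EGTA, 10 mM HEPES, pH 6.9). They were treated with 10 mg/mL heparin for 20 min, then 1 μM thapsigargin for 10 min. Fluorescence was imaged (40× oil, 488/530 nm) and expressed as F/F₀.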

[12] = molecular target: Voltage-dependent L-type calcium channel, putative (Pediculus humanus subsp. corporis) (UniProt E0VY79); experiment: Inhibition of voltage-dependent L-type calcium channel in Spodoptera exigua neurons assessed as change in […] calcium level at 1000 mg/L measured 10 min post dose by calcium-imaging technique
Outline: (§2)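 S. exigua neurons were rinsed in physiological saline (pH 6.9). They were dye-loaded in the dark at 28 °C, either with 10 μM fluo-3-AM for 45 min in standard saline or with 5 μM fluo-5N for 5 h in EGTA Ca-free saline, then rinsed twice. [Ca²⁺]i was imaged on an inverted fluorescence microscope (40× oil, 488/530 nm) over 10 min. F/F₀ is relative to resting baseline; ≥6 repeats; mean ± SD.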

[13] = molecular target: Voltage-dependent L-type calcium channel, putative (Pediculus humanus subsp. corporis) (UniProt E0VY79); experiment: Inhibition of voltage-dependent L-type calcium channel in Spodoptera exigua neurons assessed as increase in intracellular calcium level at 1000 mg/L measured 10 min post dose by calcium-imaging technique; assay type: cell-based; outline: as §2
[14] = molecular target: Voltage-dependent L-type calcium channel, putative (Pediculus humanus subsp. corporis) (UniProt E0VY79); experiment: Inhibition of voltage-dependent L-type calcium channel in Spodoptera exigua neurons assessed as peak intracellular calcium level at 1000 mg/L measured 10 min post dose by calcium-imaging technique relative to initial untreated control; assay type: cell-based; set-up: scale not given: the % may be the effect or the level left; outline: as §2
[15] = molecular target: Voltage-dependent L-type calcium channel, putative (Pediculus humanus subsp. corporis) (UniProt E0VY79); experiment: Inhibition of voltage-dependent L-type calcium channel in Spodoptera exigua neurons assessed as change in peak calcium current at 0.001 mM at -70 mV holding potential measured 1 to 10 min post dose by electrophysiology method
[16] = molecular target: Voltage-dependent L-type calcium channel, putative (Pediculus humanus subsp. corporis) (UniProt E0VY79); experiment: Inhibition of voltage-dependent L-type calcium channel in Spodoptera exigua neurons assessed as peak calcium current at 0.1 mM at -70 mV holding potential measured 10 min post dose by electrophysiology method
[17] = molecular target: Voltage-dependent L-type calcium channel, putative (Pediculus humanus subsp. corporis) (UniProt E0VY79); experiment: Inhibition of voltage-dependent L-type calcium channel in Spodoptera exigua neurons assessed as peak calcium current at 0.1 mM at -70 mV holding potential measured 5 min post dose by electrophysiology method
[18] = molecular target: Voltage-dependent L-type calcium channel, putative (Pediculus humanus subsp. corporis) (UniProt E0VY79); experiment: Inhibition of voltage-dependent L-type calcium channel in Spodoptera exigua neurons assessed as change in peak calcium current at 0.1 mM at -70 mV holding potential measured 1 min post dose by electrophysiology method
[19] = molecular target: Voltage-dependent L-type calcium channel, putative (Pediculus humanus subsp. corporis) (UniProt E0VY79); experiment: Inhibition of voltage-dependent L-type calcium channel in Spodoptera exigua neurons assessed as peak calcium current at 0.001 mM measured 8 min post dose by electrophysiology method (reference value: 90.85 +/- 0.65%); set-up: scale not given: the % may be the effect or the level left
[20] = molecular target: Voltage-dependent L-type calcium channel, putative (Pediculus humanus subsp. corporis) (UniProt E0VY79); experiment: Inhibition of voltage-dependent L-type calcium channel in Spodoptera exigua neurons assessed as peak calcium current at 0.1 mM measured 8 min post dose by electrophysiology method (reference value: 90.85 +/- 0.65%); set-up: scale not given: the % may be the effect or the level left
[21] = molecular target: Voltage-dependent L-type calcium channel, putative (Pediculus humanus subsp. corporis) (UniProt E0VY79); experiment: Inhibition of voltage-dependent L-type calcium channel in Spodoptera exigua neurons assessed as peak calcium current at 0.001 mM measured 5 min post dose by electrophysiology method (reference value: 98.06 +/- 1.01%); set-up: scale not given: the % may be the effect or the level left
[22] = molecular target: Voltage-dependent L-type calcium channel, putative (Pediculus humanus subsp. corporis) (UniProt E0VY79); experiment: Inhibition of voltage-dependent L-type calcium channel in Spodoptera exigua neurons assessed as peak calcium current at 0.1 mM measured 5 min post dose by electrophysiology method (reference value: 98.06 +/- 1.01%); set-up: scale not given: the % may be the effect or the level left
[23] = molecular target: Voltage-dependent L-type calcium channel, putative (Pediculus humanus subsp. corporis) (UniProt E0VY79); experiment: Inhibition of voltage-dependent L-type calcium channel in Spodoptera exigua neurons assessed as peak calcium current at 0.001 mM measured 4 min post dose by electrophysiology method (reference value: 99.66 +/- 1.64%); set-up: scale not given: the % may be the effect or the level left
[24] = molecular target: Voltage-dependent L-type calcium channel, putative (Pediculus humanus subsp. corporis) (UniProt E0VY79); experiment: Inhibition of voltage-dependent L-type calcium channel in Spodoptera exigua neurons assessed as peak calcium current at 0.1 mM measured 4 min post dose by electrophysiology method (reference value: 99.66 +/- 1.64%); set-up: scale not given: the % may be the effect or the level left
[25] = molecular target: Voltage-dependent L-type calcium channel, putative (Pediculus humanus subsp. corporis) (UniProt E0VY79); experiment: Inhibition of voltage-dependent L-type calcium channel in Spodoptera exigua neurons assessed as peak calcium current at 0.001 mM measured 10 min post dose by electrophysiology method (reference value: 85.44 +/- 1.14%); set-up: scale not given: the % may be the effect or the level left
[26] = molecular target: Voltage-dependent L-type calcium channel, putative (Pediculus humanus subsp. corporis) (UniProt E0VY79); experiment: Inhibition of voltage-dependent L-type calcium channel in Spodoptera exigua neurons assessed as peak calcium current at 0.1 mM measured 10 min post dose by electrophysiology method (reference value: 85.44 +/- 1.14%); set-up: scale not given: the % may be the effect or the level left

Chain of Voltage-dependent L-type calcium channel, putative (Pediculus humanus subsp. corporis) (E0VY79 as listed by the source): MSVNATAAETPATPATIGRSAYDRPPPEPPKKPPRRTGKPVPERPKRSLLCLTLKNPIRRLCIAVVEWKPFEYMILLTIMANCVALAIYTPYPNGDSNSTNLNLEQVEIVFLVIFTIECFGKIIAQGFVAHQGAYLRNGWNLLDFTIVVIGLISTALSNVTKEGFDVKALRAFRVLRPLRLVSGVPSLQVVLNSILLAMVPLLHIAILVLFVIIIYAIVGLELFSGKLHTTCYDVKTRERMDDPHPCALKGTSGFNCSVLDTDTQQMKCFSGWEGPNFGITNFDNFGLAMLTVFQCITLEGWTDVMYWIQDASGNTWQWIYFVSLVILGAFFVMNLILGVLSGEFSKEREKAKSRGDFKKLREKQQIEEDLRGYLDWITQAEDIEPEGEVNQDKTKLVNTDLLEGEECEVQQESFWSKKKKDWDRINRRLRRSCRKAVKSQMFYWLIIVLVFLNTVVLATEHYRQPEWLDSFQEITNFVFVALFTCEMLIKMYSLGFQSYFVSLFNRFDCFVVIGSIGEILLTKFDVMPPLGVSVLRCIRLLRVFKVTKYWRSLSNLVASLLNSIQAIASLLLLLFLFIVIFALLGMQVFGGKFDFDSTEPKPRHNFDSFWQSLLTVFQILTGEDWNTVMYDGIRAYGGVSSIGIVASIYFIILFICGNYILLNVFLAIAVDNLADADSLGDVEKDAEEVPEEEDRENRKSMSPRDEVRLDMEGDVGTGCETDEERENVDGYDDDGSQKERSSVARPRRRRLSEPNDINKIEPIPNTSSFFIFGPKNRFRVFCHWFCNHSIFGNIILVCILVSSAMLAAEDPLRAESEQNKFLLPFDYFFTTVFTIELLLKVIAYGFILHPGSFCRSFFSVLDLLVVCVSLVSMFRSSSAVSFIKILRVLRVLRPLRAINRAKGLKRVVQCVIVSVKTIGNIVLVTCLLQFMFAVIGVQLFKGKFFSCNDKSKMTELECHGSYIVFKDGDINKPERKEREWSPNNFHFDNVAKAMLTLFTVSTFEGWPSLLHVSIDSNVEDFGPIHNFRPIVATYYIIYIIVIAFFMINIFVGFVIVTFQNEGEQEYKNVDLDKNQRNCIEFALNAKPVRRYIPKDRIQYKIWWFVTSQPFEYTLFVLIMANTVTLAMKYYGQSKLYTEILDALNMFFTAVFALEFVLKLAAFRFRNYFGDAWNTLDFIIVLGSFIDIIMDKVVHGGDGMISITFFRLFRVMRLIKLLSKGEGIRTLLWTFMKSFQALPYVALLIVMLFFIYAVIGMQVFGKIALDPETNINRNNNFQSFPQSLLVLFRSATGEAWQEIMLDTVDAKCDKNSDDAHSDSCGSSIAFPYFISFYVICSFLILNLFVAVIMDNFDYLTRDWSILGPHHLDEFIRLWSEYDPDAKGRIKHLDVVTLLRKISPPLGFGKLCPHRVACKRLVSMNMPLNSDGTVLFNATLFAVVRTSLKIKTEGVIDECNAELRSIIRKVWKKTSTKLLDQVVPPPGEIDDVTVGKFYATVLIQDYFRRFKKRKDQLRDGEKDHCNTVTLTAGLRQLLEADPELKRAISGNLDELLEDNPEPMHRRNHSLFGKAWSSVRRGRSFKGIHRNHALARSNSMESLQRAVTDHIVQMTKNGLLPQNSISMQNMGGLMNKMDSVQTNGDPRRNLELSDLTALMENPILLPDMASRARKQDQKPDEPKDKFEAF

`Cc1cc(Cl)cc(C(=O)NC(C)C)c1NC(=S)NC(=O)c1cc(Cl)nn1-c1ncccc1Cl` showed an Activity (Culex pipiens pallens) of 40%, an Activity (Mythimna separata [1]) of 40% and an Activity (Mythimna separata [2]) of 100%. For the same molecule, the Activity (Mythimna separata [3]) was 100%, the Activity (Mythimna separata [4]) was 100% and the Activity (Mythimna separata [5]) was 100%. For the same molecule, the Activity (Mythimna separata [6]) was 100%, the Activity [7] was 91.5% and the Activity [8] was 84.1%. The Activity [9] was 80.7%, the Activity [10] was 95.8% and the inhibition [11] was “Active”. For the same molecule, the inhibition [12] was “inactive”, the Activity [13] was “Active” and the Activity [14] was 117%. For the same molecule, the inhibition [15] was “inactive”, the Activity [16] was -1.27 nanoampere and the Activity [17] was -1.64 nanoampere. It also gave an Activity [18] of 10 mV, an Activity [19] of 81.2% and an Activity [20] of 61%. The Activity [21] was 84.4%, the Activity [22] was 70.2% and the Activity [23] was 90.1%. It also gave an Activity [24] of 74.4%, an Activity [25] of 74.6% and an Activity [26] of 54.7%.
